Source: PubChem (several laboratories)
T cell modulator: T cell immune modulators affecting CD8 T cell-vesicle binding; 2C CD8+ T cell-vesicle binding, flow cytometry; active compounds read low; response (vesicle binding), % at 7 µM; actives 0.068% (n = 330,000);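 active = response, share of CD8 T cells binding vesicles, and their 90th percentile fluorescence all below set limits, cut at about 80% in these data, passing the limit was not always enough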;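 also: values below 100% mean blocked vesicle binding to the CD8+ T cells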
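Incubation: binding step 1.5 h, 37 °C, antibody labelling 20 min, ice; system: murine 2C transgenic CD8+ T lymphocytes; technique: cytometric PE anti-B7-1 and Alexa647 anti-CD8 signals after 1% paraformaldehyde fixation; also added: QL9-charged Drosophila Ld/ICAM-1/B7-1 vesicles; control set: naked versus QL9-loaded vesicles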
CR mimetic SO: caloric restriction mimetics inhibiting age-related superoxide in yeast | S. cerevisiae aged cells, superoxide DHE fluorescence; active compounds read low | superoxide response (% of plate mean), % at 10 µM | actives 0.18% (n = 330,000);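 active = superoxide response under a set limit, about three screen SD below normal, cut at about 65% in these data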;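 also: yeast aged for seven days with compound at 30 °C before DHE staining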
S1P3 antag: blocks the human S1P3 receptor. CHO S1P3 NFAT-BLA reporter, FRET fluorescence, antagonist mode. inhibition, % at 4.98 µM. actives 0.27% (n = 170,000);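 active = inhibition above the plate cutoff, the mean inhibition of test wells on that plate plus 3 SD, cut at about 28% in these data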;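 also: cells challenged with S1P at its EC80 of 0.8 µM; blue over green emission ratio from cleaved BLA substrate after 4 h stimulation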
Target sequence (Q99500 whole entry, looked up): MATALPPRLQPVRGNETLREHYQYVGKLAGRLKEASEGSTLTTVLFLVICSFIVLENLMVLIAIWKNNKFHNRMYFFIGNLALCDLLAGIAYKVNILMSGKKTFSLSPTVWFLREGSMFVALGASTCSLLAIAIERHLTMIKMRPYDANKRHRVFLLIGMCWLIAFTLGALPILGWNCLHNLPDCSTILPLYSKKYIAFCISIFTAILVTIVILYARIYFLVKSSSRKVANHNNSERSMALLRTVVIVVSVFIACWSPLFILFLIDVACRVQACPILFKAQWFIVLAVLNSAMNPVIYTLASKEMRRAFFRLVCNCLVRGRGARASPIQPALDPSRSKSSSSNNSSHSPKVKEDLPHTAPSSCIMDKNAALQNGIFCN
CR mimetic CP: yeast aging superoxide inhibition, cherry pick confirmation; shares compounds with CR mimetic SO; S. cerevisiae aging, superoxide DHE fluorescence; active compounds read low; superoxide response (% of plate), % at 10 µM; actives 1% (n = 850); AID 434994;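 active = superoxide signal below 65% of the plate average of sample wells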;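 also: cells aged with compound for 7 days at 30 degrees C before staining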
DHE fluor count: counter-screen for compounds affecting DHE oxidation and fluorescence in yeast; S. cerevisiae BY4741, flow cytometry; active compounds read low; 850 tested, under 10 active; fluorescence response, % at 10 µM; shares compounds with CR mimetic SO; AID 435000;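 active = fluorescence response below 15%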;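 also: lower means stronger quenching of DHE signal or ROS scavenging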
A number is an active result; – = inactive; · = no result shown. Only some compounds are listed: those with a hit (about 0.41% of all), similar ones and a draw of the others.

SMILES | T cell modulator | CR mimetic SO | S1P3 antag | CR mimetic CP | DHE fluor count
Cc1ccc(NC(=O)CCNS(=O)(=O)c2ccc3[nH]c(=O)oc3c2)cc1N(C)C | – | – | · | · | ·
COc1ccccc1CNC(=O)CN(C)Cc1ccc(SC)cc1 | – | – | · | · | ·
O=C(Nc1ccc2ccccc2c1)c1cc(F)c(F)cc1Cl | – | – | · | · | ·
Cc1ccc(-c2nnc(Nc3ccc(CC(N)=O)cc3)c3ccccc23)cc1S(=O)(=O)NCC1CCCO1 (stereo not given) | – | – | – | · | ·
COc1cc(/C=C/C(=O)OCC(=O)N(C)Cc2ccccc2)ccc1O | – | – | · | · | ·
COc1ccc(CN(C)C(=O)c2cnc(C)cn2)c(OC)c1OC | – | – | · | · | ·
COC(=O)c1ccc(COc2ccc(-c3nnn(CC(=O)NC(C)(C)C)n3)cc2)cc1 | – | – | – | · | ·
COc1cccc(/C=N/NC(=O)c2ccc(-c3ccccc3)cc2)c1O | – | – | · | · | ·
CCSc1ncc(Cl)c(C(=O)Nc2ccc(S(N)(=O)=O)cc2)n1 | – | 63.3 | · | – | –
CC(C)NC(=O)/C(C#N)=C/c1cccc(NC(=O)c2ccccc2Cl)c1 | – | – | – | · | ·
NS(=O)(=O)c1ccc(CCNC(=O)CN2CCCCC2)cc1 | – | – | – | · | ·
CCN(Cc1ccccc1)C(=O)CCS(=O)(=O)c1ccc2c(c1)CCN2C(C)=O | – | – | · | · | ·
CC(C)c1ccc(/C=C(\NC(=O)c2ccccc2)C(=O)NCCN2CCOCC2)cc1 | – | – | · | · | ·
Cc1cccc(NS(=O)(=O)c2ccc(-n3cccn3)cc2)c1C | – | – | · | · | ·
CC(=O)Nc1ccc(S(=O)(=O)Nc2nc3nc(-c4ccccc4)cc(-c4ccccc4)n3n2)cc1 | – | 60 | · | – | –
CC(C)(C)c1cc(S(=O)(=O)CCc2ccncc2)cc(C(C)(C)C)c1F | – | – | · | · | ·
CC1CC(C)CN(CC(=O)NCCc2ccc(S(N)(=O)=O)cc2)C1 (stereo not given) | – | 62 | – | – | –
O=C(NCc1ccc(Cl)cc1)C1CCCN(c2cnccn2)C1 (stereo not given) | – | 65.4 | · | – | –
COC(=O)c1ccc(Nc2nnc(-c3ccc(C)c(S(=O)(=O)NCC4CCCO4)c3)c3ccccc23)cc1 (stereo not given) | – | – | – | – | –
CCSc1ncc(Cl)c(C(=O)Nc2ccc(S(=O)(=O)Nc3ncccn3)cc2)n1 | – | – | · | · | ·
O=C(NCCc1nc2ccccc2[nH]1)c1ccc(Cl)c([N+](=O)[O-])c1 | – | – | – | · | ·
Cc1ccc(C(=O)SC2=NCCS2)cc1 | – | 57.8 | · | – | –
N#C/C(=C\c1ccccn1)c1nc2ccccc2s1 | – | – | – | · | ·
COc1ccc(CCNC(=O)CCc2ccc(OC)cc2)cc1 | – | – | · | · | ·
Cc1cc(C)c2c(N)c(C(=O)NN)sc2n1 | – | – | – | · | ·
SMILES | T cell modulator | CR mimetic SO | S1P3 antag | CR mimetic CP | DHE fluor count
Cc1ccc(S(=O)(=O)NC(C)(C)C)cc1C(=O)OCC(=O)N1CCCC1=O | – | – | · | · | ·
CCOc1ccccc1N(C)C(=O)CCS(=O)(=O)c1ccc2c(c1)NC(=O)C(C)S2 (stereo not given) | – | – | · | · | ·
Cc1n[nH]c(=S)n(/N=C/c2cccc([N+](=O)[O-])c2)c1=O | – | 61 | – | – | –
Cc1ccc(C)c(NC(=O)CCc2nnc3ccc(NCc4ccco4)nn23)c1 | – | – | · | · | ·
O=C(OCN1C(=O)c2ccccc2C1=O)c1ccc(Cl)nc1 | – | – | · | · | ·
O=C(Nc1ccccc1)c1cccc(C(=O)Nc2ccccc2)n1 | – | – | · | · | ·
CN1CCN(C(=O)Cn2ncc3c([nH]c4ccccc43)c2=O)CC1 | – | – | · | · | ·
O=C(NC1CC1)C1CCN(c2ccc(S(=O)(=O)N3CCOCC3)cc2)CC1 | – | 64.8 | – | – | –
Cc1nn(-c2ccccc2)c(C)c1NC(=O)COC(=O)c1ccccc1OC(F)F | – | – | · | · | ·
COc1cccc(CN(C)C(=O)c2cc(COc3ccc(-n4cncn4)cc3)on2)c1 | – | – | · | · | ·
COc1ccc(-n2nnnc2SCC(=O)NC2CCS(=O)(=O)C2)cc1 (stereo not given) | – | – | · | · | ·
COC(=O)c1ccccc1N1C(=O)C2C(C1=O)[C@H]1C=C[C@@H]2C1 (stereo not given in full) | – | – | – | · | ·
Cc1ccc(C(=O)CN2C(=O)C(C)Oc3ccccc32)cc1 (stereo not given) | – | – | – | · | ·
CCN(CC)c1ccc(/C=N/NC(=O)c2cc(C)nc3ccccc23)cc1 | – | – | – | · | ·
CCCCCN(C(=O)CCC(=O)OCc1ccccc1Cl)c1c(N)n(CCCC)c(=O)[nH]c1=O | – | 59.9 | · | – | –
Cc1ccc(NC(=O)c2sc3nc(C)cc(C)c3c2N)cc1 | – | 56 | · | – | –
CCOc1ccc(NC(=O)C2CC(=O)N3CCCN=C3S2)cc1 (stereo not given) | – | – | – | · | ·
CN(c1ccccc1)S(=O)(=O)c1ccc(NC(=O)c2nc(S(C)(=O)=O)ncc2Cl)cc1 | – | 62.4 | · | – | –
COc1cccc(/C=N/NC(=O)c2[nH]c(C)c(C(=O)N/N=C/c3cccc(OC)c3O)c2C)c1O | – | 63 | · | – | –
COc1ccccc1N1CCN(S(=O)(=O)c2cn(C)cn2)CC1 | – | 65.2 | · | – | –
Cc1ccc(C)c(NC(=O)COC(=O)c2cc3ccccc3oc2=O)c1 | – | – | · | · | ·
CCc1ccc(S(=O)(=O)N2CCN(c3ccccc3OC)CC2)cc1 | – | – | · | · | ·
COc1cc(/C=C(\C#N)C(=O)NC(C)C)cc(Cl)c1O | – | – | – | – | –
O=C(O)c1cnc2ccccc2n1 | – | 64 | – | – | –
COCCn1c(C)cc(C(=O)CN2CCCCC2)c1C | – | – | – | · | ·
SMILES | T cell modulator | CR mimetic SO | S1P3 antag | CR mimetic CP | DHE fluor count
CCC(C)(O)c1[nH]c2ccc(C(F)(F)F)cc2c1C (stereo not given) | – | – | · | · | ·
CCCn1c(=O)n(CC(=O)NCC2CCCO2)c(=O)c2c3c(sc21)COC(C)(C)C3 (stereo not given) | – | – | · | · | ·
CCOc1ccc(C(=O)COC(=O)c2nc3nccc(C)n3n2)cc1 | – | – | · | · | ·
O=C(Nc1ccc2ccccc2c1)c1ccc(Cl)cc1Cl | – | 49.5 | – | – | –
Cc1ccc(N2C(=O)N(CC(=O)c3cc(C)ccc3C)C(=O)C2C)cc1 (stereo not given) | – | – | – | · | ·
CC(C)(C)c1ccc(C(=O)NC(=S)Nc2nc3c(s2)CCCC3)cc1 | – | – | – | · | ·
COc1ccc(/C(C#N)=C/c2ccccn2)cc1 | – | 58 | – | – | –
c1ccc(C2=Nn3c(Cn4nnc5ccccc54)nnc3SC2)cc1 | – | – | – | · | ·
COC(=O)c1cccc(S(=O)(=O)N2CCCC2)c1 | – | – | – | – | –
COc1ccc(OCCNC(=O)c2ccccc2Cl)cc1 | – | 64.2 | · | – | –
C/C(CC1CC(C)OC1=O)=N\NC(N)=S (stereo not given) | – | – | – | · | ·
CC1(NC(=O)c2ccccc2)CCN(CCCc2ccccc2)C1=O (stereo not given) | – | – | · | · | ·
COc1cccc(CN(C)C(=O)/C=C/c2ccc(S(=O)(=O)N3CCCCCC3)cc2)c1 | – | – | · | · | ·
CC(=O)c1ccc(N/N=C2/CCCNC2=O)cc1 | – | 62.8 | – | – | –
O=[N+]([O-])c1cccc(/C=N/n2c(-c3cccnc3)n[nH]c2=S)c1 | – | – | – | · | ·
